Active and inactive are the calls of the source. No cut-off for these calls is given here.
Key:
[1] = target: Tyrosine-protein kinase HCK (Homo sapiens) (UniProt P08631); experiment: Binding affinity to wild-type human full length HCK (M22 to P526 residues) expressed in bacterial expression system at 100 nM by Kinomescan method relative to control
[2] = test system: Proto-oncogene tyrosine-protein kinase receptor Ret (Homo sapiens), P07949 [C634R]; experiment: Inhibition of RET isoform 9 C634R mutant (unknown origin) expressed in rat Rat1 assessed as reduction in RET phosphorylation at Y905 residue at 0.3 nM measured after 2 hrs by Western blot analysis; type: cell-based
Sequence of Proto-oncogene tyrosine-protein kinase receptor Ret (Homo sapiens), P07949 [C634R] (P07949 whole entry C634R, canonical isoform): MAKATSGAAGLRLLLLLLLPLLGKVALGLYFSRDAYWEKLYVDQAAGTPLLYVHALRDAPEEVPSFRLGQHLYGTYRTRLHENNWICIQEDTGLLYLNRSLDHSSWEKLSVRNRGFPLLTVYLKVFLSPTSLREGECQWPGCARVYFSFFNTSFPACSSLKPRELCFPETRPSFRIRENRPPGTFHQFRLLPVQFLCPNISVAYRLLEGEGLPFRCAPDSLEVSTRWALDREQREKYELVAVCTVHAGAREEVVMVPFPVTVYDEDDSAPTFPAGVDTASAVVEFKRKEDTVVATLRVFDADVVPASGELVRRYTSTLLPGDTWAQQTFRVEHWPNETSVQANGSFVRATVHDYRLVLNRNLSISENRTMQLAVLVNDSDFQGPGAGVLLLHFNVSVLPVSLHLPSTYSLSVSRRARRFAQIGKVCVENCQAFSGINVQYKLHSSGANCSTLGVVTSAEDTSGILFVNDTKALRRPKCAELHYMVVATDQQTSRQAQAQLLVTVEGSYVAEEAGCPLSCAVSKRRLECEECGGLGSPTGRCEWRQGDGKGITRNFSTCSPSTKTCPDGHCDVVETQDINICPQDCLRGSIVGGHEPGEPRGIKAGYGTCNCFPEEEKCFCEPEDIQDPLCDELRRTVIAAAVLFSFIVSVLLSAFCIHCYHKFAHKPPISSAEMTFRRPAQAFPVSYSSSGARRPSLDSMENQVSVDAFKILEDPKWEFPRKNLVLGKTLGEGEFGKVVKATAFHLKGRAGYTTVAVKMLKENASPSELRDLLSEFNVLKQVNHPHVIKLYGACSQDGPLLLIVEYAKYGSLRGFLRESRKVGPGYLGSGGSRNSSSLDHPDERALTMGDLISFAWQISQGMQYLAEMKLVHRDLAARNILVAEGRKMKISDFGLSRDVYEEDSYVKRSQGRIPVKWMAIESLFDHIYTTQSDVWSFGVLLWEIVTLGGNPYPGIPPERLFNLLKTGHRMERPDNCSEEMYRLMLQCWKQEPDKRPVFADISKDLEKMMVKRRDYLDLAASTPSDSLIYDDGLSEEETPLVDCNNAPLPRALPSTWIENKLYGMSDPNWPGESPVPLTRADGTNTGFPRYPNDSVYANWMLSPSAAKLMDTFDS
Summary of the method: (§1)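 RAT1 fibroblasts expressing RET-9 C634R, serum-starved, treated 2 h with 0.1–10.0 nM; 50 μg lysate blotted for RET pY905 and pY1062, normalized to total RET; ECL detection.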

[3] = test system: Proto-oncogene tyrosine-protein kinase receptor Ret (Homo sapiens), P07949 [C634R]; experiment: Inhibition of RET isoform 9 C634R mutant (unknown origin) expressed in rat Rat1 assessed as reduction in RET phosphorylation at Y1062 residue at 0.3 nM measured after 2 hrs by Western blot analysis; type: cell-based; summary of the method: as §1
[4] = test system: Proto-oncogene tyrosine-protein kinase receptor Ret (Homo sapiens), P07949 [C634R]; experiment: Inhibition of RET isoform 9 C634R mutant (unknown origin) expressed in rat Rat1 assessed as reduction in RET phosphorylation at Y905 residue at 3 nM measured after 2 hrs by Western blot analysis; type: cell-based; summary of the method: as §1
[5] = test system: Proto-oncogene tyrosine-protein kinase receptor Ret (Homo sapiens), P07949 [A883F]; experiment: Inhibition of RET isoform 9 A883F mutant (unknown origin) expressed in rat Rat1 assessed as reduction in RET phosphorylation at Y905 residue at 1 to 100 nM measured after 2 hrs by Western blot analysis; type: cell-based
Sequence of Proto-oncogene tyrosine-protein kinase receptor Ret (Homo sapiens), P07949 [A883F] (P07949 whole entry A883F, canonical isoform): as the sequence (P07949 whole entry C634R, canonical isoform) above, with R634C, A883F counted along it
Summary of the method: (§2)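 Serum-starved RAT1 (RET point mutants) or NIH3T3 (RET rearrangements) cells expressing short RET-9 isoform, treated 2 h; 50 μg total lysate immunoblotted with anti-phospho-Y1062 and anti-phospho-Y905 RET antibodies, normalized to total RET; ECL detection. Compound from 50 mM DMSO stock diluted in growth medium.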

[6] = test system: Proto-oncogene tyrosine-protein kinase receptor Ret (Homo sapiens), P07949 [V804L]; experiment: Inhibition of RET isoform 9 V804L mutant (unknown origin) expressed in rat Rat1 assessed as reduction in RET phosphorylation at Y1062 residue at 1 to 100 nM measured after 2 hrs by Western blot analysis; type: cell-based; summary of the method: as §2
Sequence of Proto-oncogene tyrosine-protein kinase receptor Ret (Homo sapiens), P07949 [V804L] (P07949 whole entry V804L, canonical isoform): as the sequence (P07949 whole entry C634R, canonical isoform) above, with R634C, V804L counted along it

Homo sapiens [7] = organism: Homo sapiens; experiment: Inhibition of NCOA4/RET isoform 9 (unknown origin) expressed in mouse NIH/3T3 cells assessed as reduction in RET phosphorylation at Y905 residue at 1 to 100 nM measured after 2 hrs by Western blot analysis; type: cell-based; summary of the method: as §2
Homo sapiens [8] = organism: Homo sapiens; experiment: Inhibition of NCOA4/RET isoform 9 (unknown origin) expressed in mouse NIH/3T3 cells assessed as reduction in RET phosphorylation at Y1062 residue at 1 to 100 nM measured after 2 hrs by Western blot analysis; type: cell-based; summary of the method: as §2
Homo sapiens [9] = organism: Homo sapiens; experiment: Effect on MAPK phosphorylation in RET deficient human PC9 cells at 1 to 100 nM measured after 2 hrs by western blot analysis
A549 = experiment: Effect on MAPK phosphorylation in RET deficient human A549 cells at 1 to 100 nM measured after 2 hrs by western blot analysis; type: cell-based
Homo sapiens [10] = organism: Homo sapiens; experiment: Effect on MAPK phosphorylation in RET deficient human Calu1 cells at 1 to 100 nM measured after 2 hrs by western blot analysis
BaF3 [11] = experiment: Cytotoxicity against mouse BAF3 cells assessed as reduction in cell proliferation supplemented with fresh medium containing compound for every 2 to 3 days and measured daily; type: cell-based
Summary of the method: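 Ba/F3 cells (parental with IL-3 10 ng/mL; RET/C634R, RET/M918T, NCOA4-RET stable transfectants, RET-51 isoform) were seeded at 200000/well in 10% FCS. Drug or vehicle was added the day after plating, with medium changed every 2–3 days, and cells were counted daily. […] This was a single experiment in triplicate.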

BaF3 [12] = experiment: Inhibition of NCOA4/RET […] (unknown origin) expressed in mouse BAF3 cells assessed as reduction in RET phosphorylation at Y1062 residue at 0.3 to 30 nM measured after 2 hrs by Western blot analysis; type: cell-based; conditions: Homo sapiens
Summary of the method: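 Ba/F3 cells stably expressing long-isoform RET-51 mutants (electroporation), cultured in RPMI/10% FCS without IL-3; RET phosphorylation read by Western blot with anti-phospho-Y905 and anti-phospho-Y1062 antibodies, ECL detection.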

[13] = target: T1, SHC-transforming protein 1 (Homo sapiens) (UniProt P29353); experiment: Effect on SHC phosphorylation in RET deficient human 8505C cells at 1 to 100 nM measured after 2 hrs by western blot analysis; type: cell-based
T1 sequence (whole entry): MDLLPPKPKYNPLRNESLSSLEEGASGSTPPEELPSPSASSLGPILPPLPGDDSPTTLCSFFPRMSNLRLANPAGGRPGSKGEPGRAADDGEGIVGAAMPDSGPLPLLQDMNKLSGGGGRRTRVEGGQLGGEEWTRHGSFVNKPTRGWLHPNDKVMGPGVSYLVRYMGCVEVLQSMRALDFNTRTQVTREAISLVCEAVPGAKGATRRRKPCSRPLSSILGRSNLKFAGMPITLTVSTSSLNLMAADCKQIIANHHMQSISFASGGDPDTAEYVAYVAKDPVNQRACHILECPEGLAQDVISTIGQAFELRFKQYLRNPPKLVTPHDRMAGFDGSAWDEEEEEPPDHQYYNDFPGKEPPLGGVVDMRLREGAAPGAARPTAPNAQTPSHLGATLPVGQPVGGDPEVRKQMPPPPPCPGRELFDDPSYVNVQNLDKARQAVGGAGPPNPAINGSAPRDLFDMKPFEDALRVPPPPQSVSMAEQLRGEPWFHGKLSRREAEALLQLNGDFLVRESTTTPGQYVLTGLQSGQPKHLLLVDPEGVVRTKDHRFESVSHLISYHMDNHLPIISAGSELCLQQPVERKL

Calu-1 = experiment: Cytotoxicity against RET deficient human Calu1 cells supplemented with fresh medium containing compound for every 2 to 3 days measured during compound dosing; type: functional, cell-based
Summary of the method: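 Human RET-negative lines were seeded in six-well plates at 10000 cells/well, in 5% FCS (Nthy-ori-3-1) or 10% FCS (BCPAP, 8505-C, CALU-1, A549, PC-9). Drug or vehicle was added the day after plating, with medium changed every 2–3 days. Cells were counted every 2–3 days. IC50 was fitted from the last day of the growth curves.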

Mus musculus = experiment: In vivo inhibition of HRAS G12V mutant transfected in mouse NIH/3T3 cells implanted BALB/c nu/nu mouse assessed as reduction in MAPK phosphorylation in tumor at 1 mg/kg, po administered once daily via gavage for 3 days measured 3 hrs post-last dose by Western blot analysis; type: functional, organism-based
[14] = Toxicity in BALB/c nu/nu mouse assessed as change in total protein level at 10 mg/kg, po administered daily for 7 days; type: organism-based; conditions: in vivo, 168 h
[15] = Toxicity in BALB/c nu/nu mouse assessed as change in albumin level at 10 mg/kg, po administered daily for 7 days; type: organism-based; conditions: in vivo, 168 h
Summary of the method: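 Mice dosed orally with 10 mg/kg/day for 7 days; standard blood markers of organ damage measured.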

Sequence of Tyrosine-protein kinase HCK (Homo sapiens) (P08631 2-526 limits assumed): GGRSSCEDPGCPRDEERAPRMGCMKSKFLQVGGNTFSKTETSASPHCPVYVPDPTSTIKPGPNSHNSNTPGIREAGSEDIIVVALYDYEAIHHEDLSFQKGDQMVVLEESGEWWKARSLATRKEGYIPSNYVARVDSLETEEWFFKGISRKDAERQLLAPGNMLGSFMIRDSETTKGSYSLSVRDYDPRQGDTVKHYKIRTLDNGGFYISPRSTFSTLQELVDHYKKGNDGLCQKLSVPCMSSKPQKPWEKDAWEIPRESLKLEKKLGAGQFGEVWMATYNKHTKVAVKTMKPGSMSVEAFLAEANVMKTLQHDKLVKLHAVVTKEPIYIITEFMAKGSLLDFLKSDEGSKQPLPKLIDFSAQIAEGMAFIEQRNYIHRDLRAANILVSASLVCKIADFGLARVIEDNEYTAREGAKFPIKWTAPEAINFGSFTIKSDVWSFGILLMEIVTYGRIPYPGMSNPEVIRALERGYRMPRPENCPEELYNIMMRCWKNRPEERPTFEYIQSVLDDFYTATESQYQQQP

Activity [1]: > 90%
inhibition [2]: Active
inhibition [3]: Active
inhibition [4]: 100%
inhibition [5]: Active
inhibition [6]: Active
Activity (Homo sapiens [9]): inactive
Activity (Homo sapiens [10]): inactive
Activity [13]: inactive
SMILES: CC(C)(C)c1cc(NC(=O)Cc2ccc(-n3cnc4cc(-c5ccc(S(C)(=O)=O)cc5)ccc43)cc2)no1
inhibition (Homo sapiens [7]): Active
inhibition (Homo sapiens [8]): Active
Activity (A549): inactive
IC50 (BaF3 [11]): > 100 nM
inhibition (BaF3 [12]): Active
IC50 (Calu-1): > 100 nM
inhibition (Mus musculus): inactive
Activity [14]: Non-Toxic
Activity [15]: Non-Toxic

— ChEMBL document CHEMBL4354879, “Bioisosteric Discovery of NPA101.3, a Second-Generation RET/VEGFR2 Inhibitor Optimized for Single-Agent Polypharmacology” (J Med Chem, 2020)
